Results: ChEMBL document CHEMBL4138085, “Design, synthesis and antimicrobial evaluation of novel benzimidazole-incorporated sulfonamide analogues” (Eur J Med Chem, 2017)
Converted amounts (≈) assume the structure as drawn.

How the values were obtained:
Staphylococcus aureus [1] = assay: Antibacterial activity against Staphylococcus aureus ATCC 25923 after 24 hrs by NCCLS two fold broth microdilution method; format: functional; conditions: ATCC 25923, 24 h
In short: (§1)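 Two-fold serial broth microdilution in 96-well plates following NCCLS. Compounds were dissolved in DMSO as stocks, then diluted in Mueller–Hinton broth to final concentrations of 0.5–512 µg/mL. Plates were inoculated and incubated at 37 °C for 24 h, with growth read visually and spectrophotometrically. MIC was taken as the lowest concentration giving complete growth inhibition. Run in triplicate, with a DMSO-plus-inoculum solvent control.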

Staphylococcus aureus [2] = assay: Antibacterial activity against methicillin-resistant Staphylococcus aureus N315 after 24 hrs by NCCLS two fold broth microdilution method; format: functional; conditions: N315, 24 h
In short: (§2)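 Two-fold serial broth microdilution per NCCLS. Chloromycin and norfloxacin as reference drugs; DMSO with inoculum, no drug, as solvent control. Incubation 37 °C for 24 h. Growth read visually and spectrophotometrically. MIC is the lowest concentration completely inhibiting growth; triplicate.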

Bacillus subtilis = assay: Antibacterial activity against Bacillus subtilis ATCC 21216 after 24 hrs by NCCLS two fold broth microdilution method; format: functional; conditions: ATCC 21216, 24 h; in short: as §1
Micrococcus luteus = assay: Antibacterial activity against Micrococcus luteus ATCC 4698 after 24 hrs by NCCLS two fold broth microdilution method; format: functional; conditions: NCTC 2665, 24 h; in short: as §1
Bacillus = assay: Antibacterial activity against Bacillus proteus ATCC 13315 after 24 hrs by NCCLS two fold broth microdilution method; format: functional; conditions: ATCC 13315, 24 h; in short: as §1
Escherichia coli = assay: Antibacterial activity against Escherichia coli ATCC 8099 after 24 hrs by NCCLS two fold broth microdilution method; format: functional; conditions: ATCC 8099, 24 h
In short: as §1, with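 “NCCLS.” for “NCCLS. Compounds were dissolved in DMSO as stocks, then diluted in Mueller–Hinton broth to final concentrations of 0.5–512 µg/mL.”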

Pseudomonas aeruginosa = assay: Antibacterial activity against Pseudomonas aeruginosa ATCC 27853 after 24 hrs by NCCLS two fold broth microdilution method; format: functional; conditions: ATCC 27853, 24 h
In short: as §1, with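 “NCCLS.” for “NCCLS. Compounds were dissolved in DMSO as stocks, then diluted in Mueller–Hinton broth to final concentrations of 0.5–512 µg/mL.”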

Salmonella typhi = assay: Antibacterial activity against Bacillus typhi after 24 hrs by NCCLS two fold broth microdilution method; format: functional, Salmonella enterica subsp. enterica serovar Typhi; conditions: Salmonella enterica
In short: as §2, with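 “NCCLS. DMSO stocks diluted in Mueller–Hinton broth to 512, 256, 128, 64, 32, 16, 8, 4, 2, 1, 0.5 µg/mL.” for “NCCLS.”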

Candida albicans = assay: Antifungal activity against Candida albicans ATCC 76615 after 24 hrs by NCCLS two fold broth microdilution method; format: functional; conditions: ATCC 76615, 24 h
In short: (§3)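 Two-fold serial microdilution following NCCLS. A spore suspension in sterile distilled water was prepared from one-day-old cultures grown on Sabouraud agar and adjusted to a final 1–5 × 10^3 spores/mL. DMSO stocks were diluted in RPMI 1640 to eleven concentrations (0.5–512 µg/mL), inoculated and held at 35 °C for 24 h. Growth was read visually and spectrophotometrically, MIC was the lowest concentration with complete inhibition, and runs were in triplicate.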

Pichia norvegensis = assay: Antifungal activity against Candida mycoderma after 24 hrs by NCCLS two fold broth microdilution method; format: functional
Cyberlindnera jadinii = assay: Antifungal activity against Candida utilis after 24 hrs by NCCLS two fold broth microdilution method; format: functional; conditions: Williopsis jadinii; in short: as §3
Saccharomyces cerevisiae = assay: Antifungal activity against Saccharomyces cerevisiae after 24 hrs by NCCLS two fold broth microdilution method; format: functional; in short: as §3
Aspergillus flavus = assay: Antifungal activity against Aspergillus flavus after 24 hrs by NCCLS two fold broth microdilution method; format: functional; in short: as §3

`CC(=O)Nc1ccc(S(=O)(=O)Cc2nc3ccccc3n2CCCCCn2c3ccccc3c3ccccc32)cc1` was tested, and the MIC (Staphylococcus aureus [1]) was 256 µg/mL (≈ 453 µM), the MIC (Staphylococcus aureus [2]) was 512 µg/mL (≈ 907 µM) and the MIC (Bacillus subtilis) was 512 µg/mL (≈ 907 µM). For the same molecule, the MIC (Micrococcus luteus) was 128 µg/mL (≈ 227 µM), the MIC (Bacillus) was 512 µg/mL (≈ 907 µM) and the MIC (Escherichia coli) was 512 µg/mL (≈ 907 µM). The MIC (Pseudomonas aeruginosa) was 16 µg/mL (≈ 28.3 µM), the MIC (Salmonella typhi) was 64 µg/mL (≈ 113 µM) and the MIC (Candida albicans) was 512 µg/mL (≈ 907 µM). The MIC (Pichia norvegensis) was 32 µg/mL (≈ 56.7 µM), the MIC (Cyberlindnera jadinii) was 512 µg/mL (≈ 907 µM) and the MIC (Saccharomyces cerevisiae) was 32 µg/mL (≈ 56.7 µM). The MIC (Aspergillus flavus) was 128 µg/mL (≈ 227 µM).
With `O=C(N[C@H](CO)[C@H](O)c1ccc([N+](=O)[O-])cc1)C(Cl)Cl` [CHLORAMPHENICOL] the MIC (Staphylococcus aureus [1]) was 8 µg/mL (≈ 24.8 µM), the MIC (Bacillus subtilis) was 32 µg/mL (≈ 99 µM) and the MIC (Micrococcus luteus) was 8 µg/mL (≈ 24.8 µM). For the same molecule, the MIC (Bacillus) was 32 µg/mL (≈ 99 µM) and the MIC (Salmonella typhi) was 32 µg/mL (≈ 99 µM).
With `CCn1cc(C(=O)O)c(=O)c2cc(F)c(N3CCNCC3)cc21` [NORFLOXACIN] the MIC (Staphylococcus aureus [1]) was 8 µg/mL (≈ 25.1 µM), the MIC (Staphylococcus aureus [2]) was 1 µg/mL (≈ 3.13 µM) and the MIC (Bacillus subtilis) was 2 µg/mL (≈ 6.26 µM). For the same molecule, the MIC (Micrococcus luteus) was 1 µg/mL (≈ 3.13 µM), the MIC (Bacillus) was 4 µg/mL (≈ 12.5 µM) and the MIC (Escherichia coli) was 1 µg/mL (≈ 3.13 µM). The MIC (Pseudomonas aeruginosa) was 1 µg/mL (≈ 3.13 µM) and the MIC (Salmonella typhi) was 1 µg/mL (≈ 3.13 µM).
For `CCCCCn1c(CS(=O)(=O)c2ccc(N)cc2)nc2ccccc21`, the MIC (Staphylococcus aureus [1]) was 512 µg/mL (≈ 1430 µM), the MIC (Staphylococcus aureus [2]) was 512 µg/mL (≈ 1430 µM) and the MIC (Bacillus subtilis) was 512 µg/mL (≈ 1430 µM). It also gave an MIC (Micrococcus luteus) of 256 µg/mL (≈ 716 µM), an MIC (Bacillus) of 512 µg/mL (≈ 1430 µM) and an MIC (Escherichia coli) of 512 µg/mL (≈ 1430 µM). The MIC (Pseudomonas aeruginosa) was 512 µg/mL (≈ 1430 µM), the MIC (Salmonella typhi) was 512 µg/mL (≈ 1430 µM) and the MIC (Candida albicans) was 512 µg/mL (≈ 1430 µM). It also gave an MIC (Pichia norvegensis) of 512 µg/mL (≈ 1430 µM), an MIC (Cyberlindnera jadinii) of 512 µg/mL (≈ 1430 µM) and an MIC (Saccharomyces cerevisiae) of 128 µg/mL (≈ 358 µM). The MIC (Aspergillus flavus) was 256 µg/mL (≈ 716 µM).
For `OC(Cn1cncn1)(Cn1cncn1)c1ccc(F)cc1F` [FLUCONAZOLE], the MIC (Candida albicans) was 1 µg/mL (≈ 3.27 µM), the MIC (Pichia norvegensis) was 4 µg/mL (≈ 13.1 µM) and the MIC (Cyberlindnera jadinii) was 8 µg/mL (≈ 26.1 µM). The MIC (Saccharomyces cerevisiae) was 16 µg/mL (≈ 52.2 µM) and the MIC (Aspergillus flavus) was 256 µg/mL (≈ 836 µM).
`Nc1ccc(S(=O)(=O)Cc2nc3ccccc3n2CCCCCn2c3ccccc3c3ccccc32)cc1` showed an MIC (Staphylococcus aureus [1]) of 512 µg/mL (≈ 980 µM), an MIC (Staphylococcus aureus [2]) of 128 µg/mL (≈ 245 µM) and an MIC (Bacillus subtilis) of 32 µg/mL (≈ 61.2 µM). It also gave an MIC (Micrococcus luteus) of 512 µg/mL (≈ 980 µM), an MIC (Bacillus) of 512 µg/mL (≈ 980 µM) and an MIC (Escherichia coli) of 64 µg/mL (≈ 122 µM). The MIC (Pseudomonas aeruginosa) was 512 µg/mL (≈ 980 µM), the MIC (Salmonella typhi) was 64 µg/mL (≈ 122 µM) and the MIC (Candida albicans) was 512 µg/mL (≈ 980 µM). It also gave an MIC (Pichia norvegensis) of 16 µg/mL (≈ 30.6 µM), an MIC (Cyberlindnera jadinii) of 512 µg/mL (≈ 980 µM) and an MIC (Saccharomyces cerevisiae) of 64 µg/mL (≈ 122 µM). The MIC (Aspergillus flavus) was 128 µg/mL (≈ 245 µM).
`Nc1ccc(S(=O)(=O)Cc2nc3ccccc3n2Cc2ccc(Cl)cc2Cl)cc1` gave an MIC (Staphylococcus aureus [1]) of 8 µg/mL (≈ 17.9 µM), an MIC (Staphylococcus aureus [2]) of 128 µg/mL (≈ 287 µM) and an MIC (Bacillus subtilis) of 32 µg/mL (≈ 71.7 µM). The MIC (Micrococcus luteus) was 64 µg/mL (≈ 143 µM), the MIC (Bacillus) was 128 µg/mL (≈ 287 µM) and the MIC (Escherichia coli) was 16 µg/mL (≈ 35.8 µM). The MIC (Pseudomonas aeruginosa) was 32 µg/mL (≈ 71.7 µM), the MIC (Salmonella typhi) was 128 µg/mL (≈ 287 µM) and the MIC (Candida albicans) was 16 µg/mL (≈ 35.8 µM). The MIC (Pichia norvegensis) was 512 µg/mL (≈ 1150 µM), the MIC (Cyberlindnera jadinii) was 2 µg/mL (≈ 4.48 µM) and the MIC (Saccharomyces cerevisiae) was 256 µg/mL (≈ 574 µM). It also gave an MIC (Aspergillus flavus) of 4 µg/mL (≈ 8.96 µM).
`Nc1ccc(S(=O)(=O)Cc2nc3ccccc3n2Cc2ccc(Cl)cc2)cc1` showed an MIC (Staphylococcus aureus [1]) of 256 µg/mL (≈ 621 µM), an MIC (Staphylococcus aureus [2]) of 256 µg/mL (≈ 621 µM) and an MIC (Bacillus subtilis) of 8 µg/mL (≈ 19.4 µM). It also gave an MIC (Micrococcus luteus) of 8 µg/mL (≈ 19.4 µM), an MIC (Bacillus) of 256 µg/mL (≈ 621 µM) and an MIC (Escherichia coli) of 64 µg/mL (≈ 155 µM). It also gave an MIC (Pseudomonas aeruginosa) of 256 µg/mL (≈ 621 µM), an MIC (Salmonella typhi) of 512 µg/mL (≈ 1240 µM) and an MIC (Candida albicans) of 256 µg/mL (≈ 621 µM). For the same molecule, the MIC (Pichia norvegensis) was 16 µg/mL (≈ 38.8 µM), the MIC (Cyberlindnera jadinii) was 32 µg/mL (≈ 77.7 µM) and the MIC (Saccharomyces cerevisiae) was 64 µg/mL (≈ 155 µM). The MIC (Aspergillus flavus) was 128 µg/mL (≈ 311 µM).
Molecule `CCCCCCCCn1c(CS(=O)(=O)c2ccc(NC(C)=O)cc2)nc2ccccc21` has an MIC (Staphylococcus aureus [1]) of 64 µg/mL (≈ 145 µM), an MIC (Staphylococcus aureus [2]) of 512 µg/mL (≈ 1160 µM) and an MIC (Bacillus subtilis) of 128 µg/mL (≈ 290 µM). The MIC (Micrococcus luteus) was 256 µg/mL (≈ 580 µM), the MIC (Bacillus) was 256 µg/mL (≈ 580 µM) and the MIC (Escherichia coli) was 512 µg/mL (≈ 1160 µM). The MIC (Pseudomonas aeruginosa) was 256 µg/mL (≈ 580 µM), the MIC (Salmonella typhi) was 512 µg/mL (≈ 1160 µM) and the MIC (Candida albicans) was 512 µg/mL (≈ 1160 µM). It also gave an MIC (Pichia norvegensis) of 512 µg/mL (≈ 1160 µM), an MIC (Cyberlindnera jadinii) of 512 µg/mL (≈ 1160 µM) and an MIC (Saccharomyces cerevisiae) of 8 µg/mL (≈ 18.1 µM). It also gave an MIC (Aspergillus flavus) of 512 µg/mL (≈ 1160 µM).
`Nc1ccc(S(=O)(=O)Cc2nc3ccccc3n2Cc2ccc(Cl)c(Cl)c2)cc1` was tested, and the MIC (Staphylococcus aureus [1]) was 512 µg/mL (≈ 1150 µM), the MIC (Staphylococcus aureus [2]) was 128 µg/mL (≈ 287 µM) and the MIC (Bacillus subtilis) was 512 µg/mL (≈ 1150 µM). It also gave an MIC (Micrococcus luteus) of 256 µg/mL (≈ 574 µM), an MIC (Bacillus) of 512 µg/mL (≈ 1150 µM) and an MIC (Escherichia coli) of 512 µg/mL (≈ 1150 µM). It also gave an MIC (Pseudomonas aeruginosa) of 512 µg/mL (≈ 1150 µM), an MIC (Salmonella typhi) of 64 µg/mL (≈ 143 µM) and an MIC (Candida albicans) of 64 µg/mL (≈ 143 µM). The MIC (Pichia norvegensis) was 512 µg/mL (≈ 1150 µM), the MIC (Cyberlindnera jadinii) was 256 µg/mL (≈ 574 µM) and the MIC (Saccharomyces cerevisiae) was 256 µg/mL (≈ 574 µM). It also gave an MIC (Aspergillus flavus) of 512 µg/mL (≈ 1150 µM).
